# Legend:
# Calf thymus DNA [1] = assay: Tested for thermal denaturation against CT-DNA at 0 hours; type: nucleic-acid assay; conditions: Bos taurus
# How it was run: (§1)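 CT-DNA (42% G+C) at 100 μM in DNA phosphate with compound at 20 μM (5:1 ratio). Buffer pH 7.00, 10 mM sodium phosphate, 1 mM EDTA, ≤0.6% v/v MeOH. Incubated at 37.0 °C for the stated time. Melted at 1 °C/min from 45 to 98 °C, read at 260 nm. ΔTm is Tm with ligand minus free DNA Tm, MeOH-corrected; mean ± SD of ≥3 runs.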
# Calf thymus DNA [2] = assay: Tested for thermal denaturation against CT-DNA at 4 hours; type: nucleic-acid assay; conditions: Bos taurus; how it was run: as §1
# L1210 [3] = assay: Tested for cytotoxicity against L1210 mouse Leukemia cell; type: functional, cell-based
# How it was run: (§2)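 L1210 mouse leukemia grown in suspension. Seeded day 0 at 10^4 cells/mL in RPMI 1640 with 10% horse serum. Log phase checked day 1, then compound added for 48 h at 37 °C. Cells counted day 3 by Coulter counter. IC50 is 50% growth inhibition versus solvent-treated controls. Dose range 10^-4–10^-11 M in 10-fold steps, <0.05% v/v DMSO.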
# CH1 = assay: Tested for cytotoxicity against CH1 human ovarian cells; type: functional, cell-based
# How it was run: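 CH1 human ovarian monolayer, plated day 0 at 100–200 cells per T25 flask in Dulbecco's medium with 10% fetal calf serum and allowed to attach overnight. Compound added day 1 and left continuously at 37 °C. Colonies fixed day 9 in EtOH, stained with methylene blue and counted. IC50 is 50% inhibition versus solvent controls. Range 10^-4–10^-11 M, 10-fold steps.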
# [4] = Tested for cytotoxicity against ADJ/PC6 mouse plasmacytoma; type: functional, cell-based
# How it was run: (§3)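 ADJ/PC6 mouse plasmacytoma grown in suspension. Seeded day 0 at 3–5 × 10^4 cells/mL in Dulbecco's medium with 20% horse serum. Log-phase confirmed day 1, then compound added for 72 h at 37 °C. Cells counted day 4 by Coulter counter. IC50 is the dose giving 50% growth inhibition versus solvent controls. Screened 10^-4–10^-11 M in 10-fold steps, <0.05% v/v DMSO.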
# Calf thymus DNA [5] = assay: Tested for thermal denaturation against CT-DNA; conditions: Bos taurus
# Calf thymus DNA [6] = assay: Tested for thermal denaturation against CT-DNA at 18 hours; conditions: Bos taurus
# L1210 [7] = assay: Tested for cytotoxicity against L1210 Leukemia cell; type: functional, cell-based; conditions: Mus musculus; how it was run: as §2
# [8] = Tested for cytotoxicity against ADJ/PC6 plasmacytoma; type: functional, cell-based, Mus musculus; how it was run: as §3
SMILES,ΔTm (Calf thymus DNA [1]),ΔTm (Calf thymus DNA [2]),IC50 (L1210 [3]),IC50 (CH1),IC50 [4],ΔTm (Calf thymus DNA [5]),ΔTm (Calf thymus DNA [6]),IC50 (L1210 [7]),IC50 [8]
COC(=O)c1c2c(nn1C)C(=O)N1CCC[C@H]1C=N2,0.2 °C,0.3 °C,35000 nM,> 100000 nM,> 50000 nM,0.5 °C,–,–,–
O=C1c2ccccc2N=C[C@@H]2CCCN12,0.3 °C,0.4 °C,–,42000 nM,–,–,0.6 °C,> 100000 nM,38000 nM
COc1cc2c(cc1NC(=O)OCc1ccccc1)N=C[C@@H]1CCCN1C2=O,0.1 °C,0.2 °C,4500 nM,1800 nM,3200 nM,0.4 °C,–,–,–
COc1nc(OC)c2c(n1)C(=O)N1CCC[C@H]1C=N2,0.1 °C,0.2 °C,42000 nM,–,–,0.3 °C,–,–,–
COC(=O)CCOc1cc2c(cc1OC)C(=O)N1CCC[C@H]1C=N2,0.3 °C,0.5 °C,–,4400 nM,–,–,0.6 °C,–,–
COc1cc2c(cc1OCCCOCc1ccccc1)N=C[C@@H]1CCCN1C2=O,0.2 °C,0.4 °C,–,290 nM,–,–,0.6 °C,2400 nM,2300 nM
CCCCOC1CC[C@H]2C=Nc3cc(O)c(OC)cc3C(=O)N12 (some centres undefined),0.5 °C,0.6 °C,–,430 nM,–,–,0.8 °C,2700 nM,1300 nM
O=C1c2cc3c(cc2N=C[C@@H]2CCCN12)OCCO3,0.1 °C,0.3 °C,–,460 nM,–,–,0.5 °C,2700 nM,3400 nM
CO[C@@H]1Nc2ncccc2C(=O)N2CCC[C@@H]12,0.3 °C,0.5 °C,13000 nM,43000 nM,> 50000 nM,0.5 °C,–,–,–
COC1Nc2c(ccc(C)c2O)C(=O)N2C=C(/C=C/C(N)=O)C[C@@H]12 (some centres undefined),9.4 °C,11.2 °C,22 nM,320 nM,2.8 nM,–,13 °C,–,–
COc1cc2c(cc1O)N=C[C@@H]1CCCN1C2=O,0.3 °C,0.5 °C,–,100 nM,–,–,–,–,330 nM
COc1cc2c(cc1OCc1ccccc1)N=C[C@@H]1CCCN1C2=O,0.2 °C,0.4 °C,–,1000 nM,–,–,0.4 °C,3000 nM,370 nM
COc1cc2c(cc1O)C(=O)N1CCC[C@H]1C=N2,0.3 °C,0.5 °C,–,200 nM,–,–,0.6 °C,2700 nM,2700 nM
C/C=C1\C[C@H]2C=Nc3cc(O)c(OC)cc3C(=O)N2C1,1 °C,2.4 °C,–,0.13 nM,–,–,2.6 °C,3.7 nM,1.8 nM
CO[C@H]1Nc2nccnc2C(=O)N2CCC[C@@H]12,0.3 °C,0.6 °C,–,17000 nM,–,0.7 °C,–,–,–
O=C1c2cc3c(cc2N=C[C@@H]2CCCN12)OCO3,0.1 °C,0.2 °C,–,260 nM,–,–,0.4 °C,1500 nM,1900 nM
CO[C@H]1Nc2ncccc2C(=O)N2CCC[C@@H]12,0.3 °C,0.5 °C,13000 nM,43000 nM,> 50000 nM,0.5 °C,–,–,–

# — ChEMBL document CHEMBL1132143, “Effect of A-ring modifications on the DNA-binding behavior and cytotoxicity of pyrrolo[2,1-c][1,4]benzodiazepines” (J Med Chem, 1999)
